# Laboratory results as given in ChEMBL document CHEMBL1157638, “Fluorescent epigenetic small molecule induces expression of the tumor suppressor ras-association domain family 1A and inhibits human prostate xenograft” (J Med Chem, 2010).
# Experiments:
# MCF7 = assay: Growth inhibition of human MCF7 cells assessed as cell growth at 10 nM relative to untreated control; format: functional; conditions: read-out: Activity
# [1] = Growth inhibition of human […] cells assessed as cell growth at 100 nM relative to untreated control; format: functional; conditions: read-out: Activity
# HCT-116 [2] = assay: Growth inhibition of human HCT116 cells assessed as cell growth at 100 nM relative to untreated control; format: functional; conditions: read-out: Activity
# In short: (§1)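 Run externally at the National Cancer Institute as a 59-cell-line panel screen, with concentrations up to 100 μM. Growth was scored relative to control, where negative growth or total cell kill was possible. Data are in the Supporting Information.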
# SK-MEL-2 [3] = assay: Growth inhibition of human SK-MEL-2 cells assessed as cell growth at 100 nM relative to untreated control; format: functional; conditions: read-out: Activity
# HOP-62 = assay: Growth inhibition of human HOP62 cells assessed as cell growth at 1 uM relative to untreated control; format: functional; conditions: read-out: Activity; in short: as §1
# SF-268 = assay: Growth inhibition of human SF268 cells assessed as cell growth at 1 uM relative to untreated control; format: functional; conditions: read-out: Activity
# U-251 = assay: Growth inhibition of human U251 cells assessed as cell growth at 1 nM relative to untreated control; format: functional; conditions: read-out: Activity
# Malme-3M [4] = assay: Growth inhibition of human MALME-3M cells assessed as cell growth at 1 nM relative to untreated control; format: functional; conditions: read-out: Activity
# MDA-MB-435 = assay: Growth inhibition of human MDA-MB-435 cells assessed as cell growth at 1 nM relative to untreated control; format: functional; conditions: read-out: Activity
# SNB-75 = assay: Growth inhibition of human SNB75 cells assessed as cell growth at 1 uM relative to untreated control; format: functional; conditions: read-out: Activity
# SK-MEL-2 [5] = assay: Growth inhibition of human SK-MEL-2 cells assessed as cell growth at 1 uM relative to untreated control; format: functional; conditions: read-out: Activity
# SK-MEL-5 [6] = assay: Growth inhibition of human SK-MEL-5 cells assessed as cell growth at 1 uM relative to untreated control; format: functional; conditions: read-out: Activity
# OVCAR-4 [7] = assay: Growth inhibition of human OVCAR4 cells assessed as cell growth at 1 uM relative to untreated control; format: functional; conditions: read-out: Activity
# OVCAR-4 [8] = assay: Growth inhibition of human OVCAR4 cells assessed as cell growth at 1 nM relative to untreated control; format: functional; conditions: read-out: Activity
# SR = assay: Growth inhibition of human SR cells assessed as cell growth at 10 nM relative to untreated control; format: functional; conditions: read-out: Activity
# HOP-92 = assay: Growth inhibition of human HOP92 cells assessed as cell growth at 10 nM relative to untreated control; format: functional; conditions: read-out: Activity; in short: as §1
# NCI-H23 = assay: Growth inhibition of human NCI-H23 cells assessed as cell growth at 10 nM relative to untreated control; format: functional; conditions: read-out: Activity
# NCI-H322M [9] = assay: Growth inhibition of human NCI-H322M cells assessed as cell growth at 10 nM relative to untreated control; format: functional; conditions: read-out: Activity
# A498 [10] = assay: Growth inhibition of human A498 cells assessed as cell growth at 1 uM relative to untreated control; format: functional; conditions: read-out: Activity
# MDA-MB-231 = assay: Growth inhibition of human MDA-MB-231 cells assessed as cell growth at 1 uM relative to untreated control; format: functional; conditions: read-out: Activity
# BT-549 = assay: Growth inhibition of human BT549 cells assessed as cell growth at 1 uM relative to untreated control; format: functional; conditions: read-out: Activity
# CCRF-CEM = assay: Growth inhibition of human CCRF-CEM cells assessed as cell growth at 10 uM relative to untreated control; format: functional; conditions: read-out: Activity
# NCI-H460 = assay: Growth inhibition of human NCI-H460 cells assessed as cell growth at 10 uM relative to untreated control; format: functional; conditions: read-out: Activity
# HT-29 = assay: Growth inhibition of human HT-29 cells assessed as cell growth at 10 uM relative to untreated control; format: functional; conditions: read-out: Activity
# IGROV-1 = assay: Growth inhibition of human IGROV1 cells assessed as cell growth at 10 uM relative to untreated control; format: functional; conditions: read-out: Activity
# OVCAR-4 [11] = assay: Growth inhibition of human OVCAR4 cells assessed as cell growth at 10 uM relative to untreated control; format: functional; conditions: read-out: Activity
# RXF 393 = assay: Growth inhibition of human RXF393 cells assessed as cell growth at 10 uM relative to untreated control; format: functional; conditions: read-out: Activity
# SN12C [12] = assay: Growth inhibition of human SN12C cells assessed as cell growth at 10 uM relative to untreated control; format: functional; conditions: read-out: Activity
# HL-60(TB) = assay: Growth inhibition of human HL-60(TB) cells; format: functional; conditions: read-out: LC50 (the source's name)
# K562 = assay: Growth inhibition of human K562 cells; format: functional
# NCI-H226 = assay: Growth inhibition of human NCI-H226 cells; format: functional
# NCI-H322M [13] = assay: Growth inhibition of human NCI-H322M cells; format: functional
# COLO 205 = assay: Growth inhibition of human COLO205 cells; format: functional
# KM12 [14] = assay: Growth inhibition of human KM12 cells; format: functional
# OVCAR-4 [15] = assay: Growth inhibition of human OVCAR4 cells; format: functional
# OVCAR-5 = assay: Growth inhibition of human OVCAR5 cells; format: functional
# Mus musculus = assay: Toxicity in BALB/c mouse up to 550 mg/kg, po; format: organism-based; parameters: dose 550 mg/kg, route oral; conditions: in vivo
# [16] = Therapeutic index, ratio of toxic dose in BALB/c mouse to antitumor dose in human PC3 cells xenografted BALB/c mouse; format: cell-based, PC-3; conditions: in vivo, read-out: TI
# [17] = Growth inhibition of human […] cells assessed as cell growth at 1 nM relative to untreated control; format: functional; conditions: read-out: Activity
# SN12C [18] = assay: Growth inhibition of human SN12C cells; format: functional
# TK-10 = assay: Growth inhibition of human TK10 cells; format: functional
# HCT-116 [19] = assay: Growth inhibition of human HCT116 cells assessed as cell growth at 10 nM relative to untreated control; format: functional; conditions: read-out: Activity; in short: as §1
# KM12 [20] = assay: Growth inhibition of human KM12 cells assessed as cell growth at 10 nM relative to untreated control; format: functional; conditions: read-out: Activity
# Malme-3M [21] = assay: Growth inhibition of human MALME-3M cells assessed as cell growth at 10 nM relative to untreated control; format: functional; conditions: read-out: Activity
# SK-MEL-5 [22] = assay: Growth inhibition of human SK-MEL-5 cells assessed as cell growth at 10 nM relative to untreated control; format: functional; conditions: read-out: Activity
# NCI/ADR-RES = assay: Growth inhibition of human NCI/ADR-RES cells assessed as cell growth at 10 nM relative to untreated control; format: functional; conditions: read-out: Activity
# A498 [23] = assay: Growth inhibition of human A498 cells assessed as cell growth at 10 nM relative to untreated control; format: functional; conditions: read-out: Activity
# SN12C [24] = assay: Growth inhibition of human SN12C cells assessed as cell growth at 10 nM relative to untreated control; format: functional; conditions: read-out: Activity
# [25] = read-out: LC50 (the source's name)
compound,measurement,setting,value
COc1ccc2c(c1)[nH]c1c(C)c(OS(=O)(=O)c3cccc4c(N(C)C)cccc34)ccc12,growth at 0.01 µM,MCF7,86%
same,growth at 0.1 µM,[1],90%
same,growth at 0.1 µM,HCT-116 [2],94%
same,growth at 0.1 µM,SK-MEL-2 [3],115%
same,growth at 1 µM,HOP-62,55%
same,growth at 1 µM,SF-268,44%
same,growth at 0.001 µM,U-251,100%
same,growth at 0.001 µM,Malme-3M [4],93%
same,growth at 0.001 µM,MDA-MB-435,100%
same,growth at 1 µM,SNB-75,24%
same,growth at 1 µM,SK-MEL-2 [5],50%
same,growth at 1 µM,SK-MEL-5 [6],-3%
same,growth at 1 µM,OVCAR-4 [7],44%
same,growth at 0.001 µM,OVCAR-4 [8],94%
same,growth at 0.01 µM,SR,91%
same,growth at 0.01 µM,HOP-92,96%
same,growth at 0.01 µM,NCI-H23,91%
same,growth at 0.01 µM,NCI-H322M [9],94%
same,growth at 1 µM,A498 [10],15%
same,growth at 1 µM,MDA-MB-231,49%
same,growth at 1 µM,BT-549,37%
same,growth at 10 µM,CCRF-CEM,1%
same,growth at 10 µM,NCI-H460,-3%
same,growth at 10 µM,HT-29,8%
same,growth at 10 µM,IGROV-1,39%
same,growth at 10 µM,OVCAR-4 [11],30%
same,growth at 10 µM,RXF 393,-32%
same,growth at 10 µM,SN12C [12],30%
same,CC50,HL-60(TB),> 100 µM
same,GI50,K562,3.01 µM
same,TGI,K562,> 100 µM
same,CC50,K562; [25],> 100 µM
same,GI50,NCI-H226,11.3 µM
same,TGI,NCI-H226,> 100 µM
same,CC50,NCI-H226; [25],> 100 µM
same,GI50,NCI-H322M [13],12.8 µM
same,TGI,NCI-H322M [13],> 100 µM
same,CC50,NCI-H322M [13]; [25],> 100 µM
same,GI50,COLO 205,4.24 µM
same,TGI,COLO 205,> 100 µM
same,CC50,COLO 205; [25],> 100 µM
same,GI50,KM12 [14],41.5 µM
same,TGI,KM12 [14],> 100 µM
same,CC50,KM12 [14]; [25],> 100 µM
same,GI50,OVCAR-4 [15],7.4 µM
same,TGI,OVCAR-4 [15],> 100 µM
same,CC50,OVCAR-4 [15]; [25],> 100 µM
same,GI50,OVCAR-5,56.1 µM
same,TGI,OVCAR-5,> 100 µM
same,CC50,OVCAR-5; [25],> 100 µM
same,Activity,Mus musculus,Non-toxic
same,selectivity ratio,[16],> 55
same,growth at 0.001 µM,[17],99%
same,GI50,SN12C [18],11.3 µM
same,TGI,SN12C [18],> 100 µM
same,CC50,SN12C [18]; [25],> 100 µM
same,GI50,TK-10,9.19 µM
same,TGI,TK-10,> 100 µM
same,CC50,TK-10; [25],> 100 µM
same,growth at 0.01 µM,HCT-116 [19],106%
same,growth at 0.01 µM,KM12 [20],102%
same,growth at 0.01 µM,Malme-3M [21],89%
same,growth at 0.01 µM,SK-MEL-5 [22],86%
same,growth at 0.01 µM,NCI/ADR-RES,111%
same,growth at 0.01 µM,A498 [23],83%
same,growth at 0.01 µM,SN12C [24],92%
